Data set [1] addresses T1, Mu-type opioid receptor (Homo sapiens, UniProt P35372). The data set is described as follows: Agonist activity at mu opioid receptor (unknown origin) expressed in HEK293-A cells assessed as reduction in forskolin-induced cAMP accumulation incubated for 30 mins by competition PKA binding assay relative to Tyr-D-Ala-Gly-Phe-Gln-Pro-Gln-Arg-Phe-NH2. Type of data set: functional, cell-based. The following applies: filed as agonist. The procedure, abridged: (§1)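 cAMP functional read-out in transfected cells. Log EC50 ± standard error was obtained by nonlinear regression of data from at least three independent experiments run in duplicate.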
For orientation: cAMP levels reflect the balance of adenylyl cyclase and phosphodiesterase activity.

A short description of data set [2]: Half life in mouse brain membrane homogenate at 10 uM by HPLC analysis. Type of data set: ADME, cell membranes.
Data set [3] concerns the target T1, Mu-type opioid receptor. Nature of the data set: Agonist activity at mu opioid receptor (unknown origin) expressed in HEK293-A cells assessed as reduction in forskolin-induced cAMP accumulation incubated for 30 mins by competition PKA binding assay. Type of data set: functional, cell-based. Conditions: read-out: EC50. In short, it runs like this:
as §1

The subject of data set [4] is Mus musculus. Nature of the data set: Antinociceptive activity in ip dosed mouse by radiant heat tail-flick test. Type of data set: functional. For orientation: Hot-plate and tail-flick tests time the reaction to a heat stimulus.
Data set [5] has as its system Mus musculus. The data set is described as follows: Antinociceptive activity in mouse model of CFA-induced chronic inflammatory pain assessed as reduction in tactile hyperalgesia at 30 pmol, icv dosed once daily for 6 days. The data set is classed as functional, organism-based. Conditions: time 6.0 day.
The subject of data set [6] is Mus musculus. Nature of the data set: Antinociceptive activity in mouse at 50 pmol, […] pre-treated with 10 nmol, icv nonselective NPFF receptor antagonist RF9 by radiant heat tail-flick test. Type of data set: functional, organism-based.
Data set [7] deals with Mus musculus. Nature of the data set: Antinociceptive activity in icv dosed mouse model of CFA-induced chronic inflammatory pain assessed as reduction in tactile hyperalgesia measured after 15 to 90 mins post dose. The data set is classed as functional. Conditions: time 15-90 min.
For data set [8], the target named is T2, Neuropeptide FF receptor 1 (Homo sapiens, UniProt Q9GZQ6). Nature of the data set: Agonist activity at NPFFR1 (unknown origin) expressed in HEK293-A cells assessed as reduction in forskolin-induced cAMP accumulation incubated for 30 mins by competition PKA binding assay relative to Tyr-D-Ala-Gly-Phe-Gln-Pro-Gln-Arg-Phe-NH2. The data set is classed as functional, cell-based. The following applies: filed as agonist. In short, it runs like this: as §1

Data set [9] concerns Mus musculus. Nature of the data set: Antinociceptive activity in mouse at 50 pmol, […] pre-treated with 10 nmol, icv mu opioid receptor antagonist beta-funaltrexamine 4 hrs prior to test compound dosing by radiant heat tail-flick test. Type of data set: functional, organism-based.
Data set [10] has as its target T2, Neuropeptide FF receptor 1. Nature of the data set: Agonist activity at NPFFR1 (unknown origin) expressed in HEK293-A cells assessed as reduction in forskolin-induced cAMP accumulation incubated for 30 mins by competition PKA binding assay. The data set is classed as functional, cell-based. The following applies: read-out: EC50. In short, it runs like this: as §1

Data set [11] concerns the target Kappa-type opioid receptor (Homo sapiens, UniProt P41145). Nature of the data set: Agonist activity at kappa opioid receptor (unknown origin) expressed in HEK293-A cells assessed as reduction in forskolin-induced cAMP accumulation incubated for 30 mins by competition PKA binding assay. The data set is classed as functional, cell-based. In short, it runs like this: as §1

For data set [12], the target named is T3, Delta-type opioid receptor (Homo sapiens, UniProt P41143). Nature of the data set: Agonist activity at delta opioid receptor (unknown origin) expressed in HEK293-A cells assessed as reduction in forskolin-induced cAMP accumulation incubated for 30 mins by competition PKA binding assay relative to Tyr-D-Ala-Gly-Phe-Gln-Pro-Gln-Arg-Phe-NH2. The data set is classed as functional, cell-based. Conditions: filed as agonist. In short, it runs like this:
as §1

The test system of data set [13] is Mus musculus. The data set is described as follows: Antinociceptive activity in mouse at 50 pmol, […] pre-treated with 10 nmol, icv delta opioid receptor antagonist naltrindole 20 mins prior to test compound dosing by radiant heat tail-flick test. Type of data set: functional, organism-based.
Data set [14] in a line: Toxicity in mouse assessed as latency to fall off the rod at 200 pmol, icv measured after 10 to 30 mins by rotarod test. Conditions: in vivo, icv_or_intrathecal, time 10-30 min. In general terms: The rotarod test checks motor coordination on a turning rod.
Data set [15] can be described thus: Toxicity in mouse assessed as latency to fall off the rod at 30 mg/kg, ip measured after 10 to 30 mins by rotarod test. Type of data set: organism-based. The following applies: in vivo, time 10-30 min.
Data set [16] relates to Mus musculus. Nature of the data set: Antinociceptive activity in mouse at 50 pmol, […] pre-treated with 10 nmol, icv kappa opioid receptor antagonist nor-binaltorphimine 30 mins prior to test compound dosing by radiant heat tail-flick test. The data set is classed as functional, organism-based.
Data set [17] concerns the target T4, Neuropeptide FF receptor 2 (Homo sapiens, UniProt Q9Y5X5). The data set is described as follows: Agonist activity at NPFFR2 (unknown origin) expressed in HEK293-A cells assessed as reduction in forskolin-induced cAMP accumulation incubated for 30 mins by competition PKA binding assay relative to Tyr-D-Ala-Gly-Phe-Gln-Pro-Gln-Arg-Phe-NH2. Conditions: filed as agonist. The data set is classed as functional, cell-based. In short, it runs like this:
as §1

Data set [18] concerns Mus musculus. Nature of the data set: Antinociceptive activity in mouse assessed as time for peak antinociceptive effect dosed repeated icv injections for 6 days by radiant heat tail-flick test. The following applies: time 6 day. The data set is classed as functional.
Data set [19] has as its system Mus musculus. The data set is described as follows: Antinociceptive activity in mouse assessed as development of tolerance dosed repeated icv injections for 6 days by radiant heat tail-flick test. Type of data set: functional, organism-based. Conditions: time 6.0 day. The procedure, abridged:
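Tail-flick test in mice. Peptide was given icv once daily for 6 days at a fixed dose. Antinociceptive responses to the same dose on day 1 and day 6 were compared to judge tolerance. Values are mean ± SEM.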

In data set [20] the target is T3, Delta-type opioid receptor. Nature of the data set: Agonist activity at delta opioid receptor (unknown origin) expressed in HEK293-A cells assessed as reduction in forskolin-induced cAMP accumulation incubated for 30 mins by competition PKA binding assay. Type of data set: functional, cell-based. In short, it runs like this: as §1
In data set [21] the test system is Mus musculus. The data set is described as follows: Antinociceptive activity in mouse dosed repeated icv injections for 6 days by radiant heat tail-flick test. The data set is classed as functional. Conditions: time 6 day. In short, it runs like this:
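Mice received the same icv dose once daily for 6 days in the radiant heat tail-flick test. Tolerance was judged by comparing the antinociceptive response on day 1 with day 6. Values are mean ± SEM.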

For data set [22], the system named is Mus musculus. The data set is described as follows: Antinociceptive activity in mouse assessed as time duration of antinociceptive effect dosed repeated icv injections for 6 days by radiant heat tail-flick test. The data set is classed as functional. The following applies: time 6 day.
The test system of data set [23] is Mus musculus. The data set is described as follows: Antinociceptive activity in icv dosed mouse assessed as inhibition of phase I flinching behaviors by formalin-induced nociceptive behavioral test. Type of data set: functional.
The subject of data set [24] is Mus musculus. The data set is described as follows: Antinociceptive activity in mouse at 50 pmol, […] pre-treated with 5 nmol, icv opioid receptor antagonist naloxone 10 mins prior to test compound dosing by radiant heat tail-flick test. Type of data set: functional, organism-based.
For data set [25], the target named is T4, Neuropeptide FF receptor 2. The data set is described as follows: Agonist activity at NPFFR2 (unknown origin) expressed in HEK293-A cells assessed as reduction in forskolin-induced cAMP accumulation incubated for 30 mins by competition PKA binding assay. Type of data set: functional, cell-based. Conditions: read-out: EC50. The procedure, abridged:
as §1

Data set [26] concerns Mus musculus. Nature of the data set: Antinociceptive activity in icv dosed mouse assessed as inhibition of phase II flinching behaviors by formalin-induced nociceptive behavioral test. The data set is classed as functional.
For data set [27], the target named is T3, Delta-type opioid receptor. The data set is described as follows: Agonist activity at delta opioid receptor (unknown origin) expressed in HEK293-A cells assessed as reduction in forskolin-induced cAMP accumulation at 10 uM incubated for 30 mins by competition PKA binding assay relative to Tyr-D-Ala-Gly-Phe-Gln-Pro-Gln-Arg-Phe-NH2. The data set is classed as functional, cell-based. Conditions: filed as agonist. In short, it runs like this: as §1

For data set [28], the system named is Mus musculus. Nature of the data set: Antinociceptive activity in mouse model of CFA-induced chronic inflammatory pain assessed as reduction in tactile hyperalgesia at 3 nmol, icv dosed once daily for 6 days. The data set is classed as functional, organism-based. Conditions: time 6.0 day.
The species entered for data set [29] is Mus musculus. Nature of the data set: Antinociceptive activity in mouse. Type of data set: functional.
Data set [30] concerns Mus musculus. Nature of the data set: Antinociceptive activity in mouse model of CFA-induced chronic inflammatory pain assessed as reduction in tactile hyperalgesia at 3 nmol, icv after 15 to 90 mins. Type of data set: functional, organism-based. The following applies: time 15-90 min.

Activity calls are given as the source filed them. The rule behind the calls is not given here. Non-standard residues stand in square brackets, D forms with d. Residues, ends and D or L forms follow the SMILES beside them. NMeY = CN[C@@H](Cc1ccc(O)cc1)C(=O)O; NMeF = CN[C@@H](Cc1ccccc1)C(=O)O

Turning to `C[C@@H](NC(=O)[C@@H](N)Cc1ccc(O)cc1)C(=O)NCC(=O)N(C)[C@@H](Cc1ccccc1)C(=O)NCC(=O)N1CCC[C@H]1C(=O)N[C@@H](CCC(N)=O)C(=O)N[C@@H](CCCNC(=N)N)C(=O)N[C@@H](Cc1ccccc1)C(N)=O` (H-Y[dA]G[NMeF]GPQRF-NH2), the Emax (usually the size of the effect at its maximum, as opposed to the concentration needed) worked out at 81.6% at Mu-type opioid receptor [1], 69.8% in [8], 85.4% in [12] and 73.3% in data set [17]. Also, the half-life (commonly the time in which the quantity being followed falls by half) at 10 µM in data set [2] is 1.44 h. The EC50 (in general, the concentration giving half of the maximal effect) on Mu-type opioid receptor [3] was found to be 38.6 nM; in data set [10], 973 nM; in [11] it was 1490 nM; in data set [20], 575 nM; in [25] it was 311 nM. The Activity entry with Mus musculus [4] is “Dose-dependent effect”; with Mus musculus [7], “Dose-dependent effect”; in [14], “Non-Toxic”; in data set [15], “Non-Toxic”; in the data set on Mus musculus [23], “Dose-dependent effect”; in the data set on Mus musculus [26], “Dose-dependent effect”. In addition, the ED50 in the data set with Mus musculus [4] is 26.6 mg/kg; in the data set on Mus musculus [7] it was 3.92 pmol; in the data set with Mus musculus [21], 0.0163 nmol; in the data set on Mus musculus [23], 18.8 pmol; in the data set with Mus musculus [26], 103.4 pmol. Moreover, the result in the data set with Mus musculus [5], in the data set with Mus musculus [6], in the data set with Mus musculus [9], with Mus musculus [16] and in the data set with Mus musculus [19] was Active. Also, the outcome in the data set with Mus musculus [13] and in the data set on Mus musculus [24] was inactive. For the same compound, the Time in the data set with Mus musculus [18] is on record as 20 min; in the data set with Mus musculus [22] it was above 60 min.

Take `CN[C@@H](Cc1ccc(O)cc1)C(=O)N[C@H](C)C(=O)NCC(=O)N[C@@H](Cc1ccccc1)C(=O)N[C@@H](CCC(N)=O)C(=O)N1CCC[C@H]1C(=O)N[C@@H](CCC(N)=O)C(=O)N[C@@H](CCCNC(=N)N)C(=O)N[C@@H](Cc1ccccc1)C(N)=O` (H-[NMeY][dA]GFQPQRF-NH2): the maximum response (Emax) at Mu-type opioid receptor [1] is 86.7%; in data set [27], 70%; in data set [8], 72.4%; in data set [17], 49.5%. Moreover, the EC50 on Mu-type opioid receptor [3] amounted to 196 nM; in data set [10] it was 928 nM; in data set [11] it was 2590 nM; in [25] it was 132 nM. In addition, the outcome in the data set with Mus musculus [19] was Active. Besides, the ED50 with Mus musculus [21] was 1.298 nmol.

With `CN1CC[C@]23c4c5ccc(O)c4O[C@H]2[C@@H](O)C=C[C@H]3[C@H]1C5` [MORPHINE], the outcome with Mus musculus [28] was inactive. Moreover, the ED50 in the data set listed under Mus musculus [29] turned out to be 1.02 nmol. Also, the outcome in the data set with Mus musculus [30] was Active.
